Calls of active or inactive are those of the source. The rule behind the calls is not given here.
Columns and labels:
Format in all cases: cell-based
[1] = tested on: T1, Alpha-crystallin B chain (Homo sapiens), P02511 [R120G]; assay: Inhibition of alpha-crystallin B R120G mutant (unknown origin)-induced intracellular protein aggregation expressed in human HeLa cells at 4 uM incubated for 6 to 8 hrs by fluorescence microscopy relative to untreated control
T1 sequence (whole entry): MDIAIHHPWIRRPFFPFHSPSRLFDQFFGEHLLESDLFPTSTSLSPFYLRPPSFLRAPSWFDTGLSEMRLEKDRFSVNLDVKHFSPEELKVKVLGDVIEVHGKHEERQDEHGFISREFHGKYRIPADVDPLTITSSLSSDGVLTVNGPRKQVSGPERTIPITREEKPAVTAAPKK
Procedure, shortened: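 Cells were transfected with mutant crystallin constructs using Lipofectamine 2000 and cultured for 16 h until the overexpressed mutants formed aggregates. Compounds were then added to the culture medium and incubated for 6~8 h. Aggregate dissolution was scored by fluorescence microscopy. For αB R120G, % inhibition at 0.4 and 4 µM was calculated against DMSO-treated cells; values are mean ± error.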

[2] = tested on: T2, Beta-crystallin B2 (Homo sapiens), P43320 [V187E]; assay: Inhibition of beta-crystallin B2 V187E mutant (unknown origin)-induced cytotoxicity in human HeLa cells assessed as increase in cell viability at 0.04 to 4 uM incubated for 12 hrs by CCK8 assay
T2 sequence (whole entry): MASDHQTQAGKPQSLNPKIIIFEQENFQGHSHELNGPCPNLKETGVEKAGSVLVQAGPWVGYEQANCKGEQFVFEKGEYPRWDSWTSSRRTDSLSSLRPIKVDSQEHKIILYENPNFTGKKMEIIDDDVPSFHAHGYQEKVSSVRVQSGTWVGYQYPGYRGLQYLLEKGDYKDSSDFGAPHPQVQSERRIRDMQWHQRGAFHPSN

[3] = tested on: T2, Beta-crystallin B2 (Homo sapiens), P43320 [V187E]; assay: Inhibition of beta-crystallin B2 V187E mutant (unknown origin)-induced cytotoxicity in human HLE-B3 cells assessed as increase in cell viability at 0.04 to 4 uM incubated for 12 hrs by CCK8 assay
[4] = tested on: T3, Gamma-crystallin C (Homo sapiens), P07315 [G129C]; assay: Inhibition of gamma-crystallin C G129C mutant (unknown origin)-induced cytotoxicity in human HeLa cells assessed as increase in cell viability at 0.04 to 4 uM incubated for 12 hrs by CCK8 assay
T3 sequence (whole entry): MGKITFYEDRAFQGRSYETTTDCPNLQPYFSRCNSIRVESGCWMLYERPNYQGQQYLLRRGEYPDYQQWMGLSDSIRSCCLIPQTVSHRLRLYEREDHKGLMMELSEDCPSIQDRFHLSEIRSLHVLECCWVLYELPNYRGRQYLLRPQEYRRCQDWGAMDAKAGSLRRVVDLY

[5] = tested on: T1, Alpha-crystallin B chain (Homo sapiens), P02511 [R120G]; assay: Inhibition of alpha-crystallin B R120G mutant (unknown origin)-induced cytotoxicity in human HLE-B3 cells assessed as increase in cell viability at 0.04 to 4 uM incubated for 12 hrs by CCK8 assay
HeLa = assay: Toxicity in human HeLa cells transfected with peGFP-N1 assessed as reduction in cell viability of at 0.04 to 4 uM incubated for 12 hrs by CCK8 assay
[6] = tested on: T1, Alpha-crystallin B chain (Homo sapiens), P02511 [R120G]; assay: Inhibition of alpha-crystallin B R120G mutant (unknown origin)-induced cytotoxicity in human HeLa cells assessed as increase in cell viability at 0.04 to 4 uM incubated for 12 hrs by CCK8 assay
[7] = tested on: T4, Alpha-crystallin A chain (Homo sapiens), P02489 [Y118D]; assay: Inhibition of alpha-crystallin A Y118D mutant (unknown origin)-induced intracellular protein aggregation expressed in human HeLa cells or HLE-B3 cells at 4 uM incubated for 6 to 8 hrs by fluorescence microscopy relative to untreated control
T4 sequence (whole entry): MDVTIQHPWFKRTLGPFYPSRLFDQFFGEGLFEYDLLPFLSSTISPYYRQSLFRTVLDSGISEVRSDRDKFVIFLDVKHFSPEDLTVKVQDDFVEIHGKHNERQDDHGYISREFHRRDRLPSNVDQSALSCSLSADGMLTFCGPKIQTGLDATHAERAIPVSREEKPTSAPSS
Procedure, shortened: (§1)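 Cells were transfected with mutant crystallin and incubated 16 h to overexpress it and form aggregates. Compounds were then added to the medium for 6~8 h. Aggregates were scored by fluorescence microscopy, and percent inhibition was calculated against DMSO-treated cells.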

[8] = Toxicity in human HLE-B3 cells transfected with peGFP-N1 assessed as reduction in cell viability of at 0.04 to 4 uM incubated for 12 hrs by CCK8 assay
[9] = tested on: T3, Gamma-crystallin C (Homo sapiens), P07315 [G129C]; assay: Inhibition of gamma-crystallin C G129C mutant (unknown origin)-induced cytotoxicity in human HLE-B3 cells assessed as increase in cell viability at 0.04 to 4 uM incubated for 12 hrs by CCK8 assay
[10] = tested on: T5, Gamma-crystallin D (Homo sapiens), P07320 [W43R]; assay: Inhibition of gamma-crystallin D W43R mutant (unknown origin)-induced intracellular protein aggregation expressed in human HeLa cells or HLE-B3 cells at 4 uM incubated for 6 to 8 hrs by fluorescence microscopy relative to untreated control; procedure, shortened: as §1
T5 sequence (whole entry): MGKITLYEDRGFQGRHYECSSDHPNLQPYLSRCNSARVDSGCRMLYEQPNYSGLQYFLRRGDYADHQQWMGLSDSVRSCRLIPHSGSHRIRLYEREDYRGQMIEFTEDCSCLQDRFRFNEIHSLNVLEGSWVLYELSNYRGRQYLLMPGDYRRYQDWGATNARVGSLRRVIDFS

[11] = tested on: T3, Gamma-crystallin C (Homo sapiens), P07315 [G129C]; assay: Inhibition of gamma-crystallin C G129C mutant (unknown origin)-induced intracellular protein aggregation expressed in human HeLa cells or HLE-B3 cells at 4 uM incubated for 6 to 8 hrs by fluorescence microscopy relative to untreated control; procedure, shortened: as §1
[12] = tested on: T2, Beta-crystallin B2 (Homo sapiens), P43320 [V187E]; assay: Inhibition of beta-crystallin B2 V187E mutant (unknown origin)-induced intracellular protein aggregation expressed in human HeLa cells or HLE-B3 cells at 4 uM incubated for 6 to 8 hrs by fluorescence microscopy relative to untreated control; procedure, shortened: as §1

O=C(O)c1cc(O)c2c3nc4ccccc4oc-3cc(=O)c2n1
inhibition [1]: inactive

C[C@H](CCCC(C)(C)O)[C@H]1CC[C@H]2[C@@H]3CC=C4C[C@@H](O)CC[C@]4(C)[C@H]3CC[C@]12C
inhibition [2]: inactive | inhibition [3]: inactive | inhibition [4]: inactive | inhibition [5]: inactive | Activity (HeLa): Toxic | inhibition [6]: inactive | inhibition [7]: Active | Activity [8]: Toxic | inhibition [9]: inactive

N[C@@H](CCC(=O)N[C@@H](CS)C(=O)NCC(=O)O)C(=O)O
inhibition [1]: inactive

O=C(O)COc1nn(Cc2ccccc2)c2ccccc12
inhibition [1]: inactive

O=C1O[C@H]([C@@H](O)CO)C([O-])=C1O.[Na+]
inhibition [1]: inactive

CC(C)=CCC[C@@H](C)[C@H]1CC[C@@]2(C)C3=C(CC[C@]12C)[C@@]1(C)CC[C@H](O)C(C)(C)[C@@H]1CC3
inhibition [10]: Active | inhibition [11]: Active | inhibition [7]: Active | inhibition [12]: Active

— ChEMBL document CHEMBL4196177, “Synthesis, Evaluation, and Structure-Activity Relationship Study of Lanosterol Derivatives To Reverse Mutant-Crystallin-Induced Protein Aggregation” (J Med Chem, 2018)
